SKKanGAS inh – inhibitors of SKKanGAS S. pyogenes growth in kanamycin (SK-promoter or general growth effect). BacTiter-Glo, 6 h. AID 1662. 1.3% of 300,000 active. inhibition, % at 7.5 µM;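 active = mean replicate score, as percent of positive control median, at least 50; inconclusive = mean below 50 but one replicate at or above 50; inactive = mean and every replicate below 50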;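 note: strain carries kanamycin resistance gene driven by streptokinase promoter and grows in 40 µg/ml kanamycin; loss of luminescence reflects streptokinase promoter inhibition or plain growth inhibition; 0% = median of DMSO wells and 100% = positive control at its reference dose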
Beta cell apopt – beta cell apoptosis inhibition; INS-1E cytokine-induced death, ATP luminescence, 48 h; percent of positive-control rescue, neutral wells zero; protection from apoptosis, % (no concentration beside the values); 0.8% of 300,000 active; AID 435005;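 active = Every replicate reaches about 75%, or at least half do and their mean reaches it too, limit read from the data; inconclusive = At least half of replicates reach the limit but their mean does not; inactive = Under half of replicates reach the limit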;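 note: 0% = cytokine-treated negative control wells and 100% = positive control rescue; higher means more ATP so stronger rescue from cytokine killing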
Calb FLC – C. albicans growth modulation with fluconazole | AID 1979 | growth inhibition, % (no concentration beside the values) | 0.57% of 300,000 active | C. albicans CaCi-2 (fluconazole-resistant clinical isolate) + fluconazole, Alamar Blue growth, 48 h;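 active = growth inhibition above about 58% in most replicates, limit read from the data, passing the limit was not always enough; inconclusive = exactly half the replicates above a set limit; inactive = most replicates below a set limit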;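 note: all wells also contain fluconazole at 8 µg/ml as a sub-toxic cotreatment; 0% = median of DMSO wells and 100% = median of geldanamycin control wells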
Mdm2-MdmX inh – disrupts the human Mdm2-MdmX interaction; O15151+Q00987; SaOS-2 split-luciferase Mdm2/MdmX complementation, luminescence; inhibition, % at 8 µM; 3% of 330,000 active;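 active = inhibition of at least 50% at 8 µM in the primary screen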
Target sequence (O15151 whole entry, looked up): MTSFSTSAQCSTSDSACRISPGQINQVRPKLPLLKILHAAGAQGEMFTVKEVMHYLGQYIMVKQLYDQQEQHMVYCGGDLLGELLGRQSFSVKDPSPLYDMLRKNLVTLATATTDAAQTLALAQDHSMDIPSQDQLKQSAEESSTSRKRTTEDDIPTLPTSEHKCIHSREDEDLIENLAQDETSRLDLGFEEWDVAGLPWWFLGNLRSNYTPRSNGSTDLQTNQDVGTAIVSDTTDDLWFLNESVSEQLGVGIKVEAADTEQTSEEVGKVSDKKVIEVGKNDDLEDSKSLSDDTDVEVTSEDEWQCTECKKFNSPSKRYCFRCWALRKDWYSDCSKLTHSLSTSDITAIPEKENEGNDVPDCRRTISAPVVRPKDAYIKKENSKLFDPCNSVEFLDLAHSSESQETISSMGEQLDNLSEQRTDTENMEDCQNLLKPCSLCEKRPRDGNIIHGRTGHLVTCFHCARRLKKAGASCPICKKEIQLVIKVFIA
Target sequence (Q00987 whole entry, looked up): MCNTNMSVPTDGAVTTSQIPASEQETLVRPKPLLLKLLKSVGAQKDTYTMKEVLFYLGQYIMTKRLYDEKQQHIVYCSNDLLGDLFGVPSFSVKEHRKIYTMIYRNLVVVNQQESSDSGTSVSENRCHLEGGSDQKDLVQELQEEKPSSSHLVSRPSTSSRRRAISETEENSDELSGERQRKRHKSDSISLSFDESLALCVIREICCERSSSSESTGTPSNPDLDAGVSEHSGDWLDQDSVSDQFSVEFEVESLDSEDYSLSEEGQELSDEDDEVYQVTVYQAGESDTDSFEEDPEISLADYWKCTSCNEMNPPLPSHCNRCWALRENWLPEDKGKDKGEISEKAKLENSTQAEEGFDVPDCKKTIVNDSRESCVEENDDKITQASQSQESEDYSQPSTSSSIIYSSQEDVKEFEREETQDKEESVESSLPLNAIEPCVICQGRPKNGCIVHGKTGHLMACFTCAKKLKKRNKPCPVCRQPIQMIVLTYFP
CSC inhib – cancer stem cell inhibition; AID 2717; inhibition, % at 7.5 µM; 1.1% of 300,000 active; cancer stem cell-like cells viability, luminescence; in the data active = inhibition above about 75%; inconclusive = no clear call, values can overlap the other calls; tested in HMLE shEcad cells
T cruzi repl – T. cruzi replication inhibition; T. cruzi beta-gal in NIH3T3, luminescence, 90 h; AID 1885; 1.4% of 300,000 active; inhibition, % (test concentration not listed);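 active = mean inhibition across valid replicates above about 55%, limit read from the data; inconclusive = mean below that limit but half or more replicates reach it; inactive = mean below it, under half of replicates reach it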;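 note: signal also drops with host cell toxicity which is not excluded here; 0% = plate median of DMSO wells and 100% = zero luminescence signal; higher percent means less beta-gal luminescence so fewer parasites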
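System: NIH/3T3 fibroblasts plus reporter T. cruzi. Medium: DMEM plus 2% FBS. Probe or stimulus: 5000 reporter trypomastigotes per well. Compound: single 50 nL compound addition per well in DMSO. Incubation: co-culture of at least 90 h after 3 h attachment. Detection: GalScreen β-gal luminescence, detergent lysis, 60 min. Evaluation: parasite load inhibition, %.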
* = called active by the depositor; ? = inconclusive; nt = no result shown. Compounds with a hit are over-represented: about 5.7% of the library has one in this group of screens.

SMILES	SKKanGAS inh	Beta cell apopt	Calb FLC	Mdm2-MdmX inh	CSC inhib	T cruzi repl
N#CC1(NC(=O)COC(=O)c2cc(O)c3ccccc3c2O)CCCCC1	8.5	-2.1	36.5	30.5	89.5*	3.7
CN(CC(=O)Nc1ccccc1Oc1ccccc1)Cc1ccccc1F	3.4	-6.9	5.8	8.0	91.4*	14.0
O=S(=O)(/C(=C/c1ccc(C(F)(F)F)cc1)c1nc2ccccc2[nH]1)c1ccccc1	2.7	99.7*	-5.1	nt	100.8*	40.9
Cc1nc(=S)c2c([nH]1)-c1ccccc1CC21CCCCC1	100.1*	5.2	-1.5	30.1	4.4	52.5
COc1ccc(-c2nnc(COc3ccc4ccccc4c3)o2)cc1OC	-9.9	-6.8	13.2	8.0	1.4	2.3
c1ccc(-c2c(-c3ccccc3)n(Cc3ccco3)c3ncnc(NCCCn4ccnc4)c23)cc1	35.6	17.1	-27.3	46.9	133.2*	46.5
C[C@@H]1COC(=O)[C@@H](Cc2ccc(F)cc2)C/C=C\C[C@@H](CC(=O)NCCO)C(=O)N1	nt	2.8	nt	10.1	5.0	nt
CN(c1ccccc1)S(=O)(=O)c1ccc(Cl)c(C(=O)Nc2ccncc2)c1	nt	-2.3	nt	31.2	-5.1	nt
O=c1ncn(-c2cccc(Cl)c2)c2ccccc12	0.0	-7.1	-2.8	0.0	-10.9	-12.6
COc1ccc(/C=C/C(=O)NC(=S)N2CCN(c3ccccc3OC)CC2)cc1	59.4*	-5.8	-7.2	-44.3	0.3	-8.7
CCOC(=O)c1ccccc1NC(=O)Cc1ccc(OC)c(S(=O)(=O)N2CCOCC2)c1	nt	-4.1	nt	20.5	-1.5	nt
CCC(C(=O)N1CCN(S(=O)(=O)c2ccc(F)cc2)CC1)c1ccccc1 (stereo not given)	nt	-2.4	nt	5.8	-5.6	nt
CCn1c(CC(=O)Nc2ccccc2C)nnc1SCC(=O)NC1CCCC1	-4.7	1.6	6.4	20.5	5.6	3.1
CCn1ccnc1CN1CCc2c([nH]c3ccccc23)C1C1CCCCC1 (stereo not given)	78.5*	2.8	35.0	-20.6	5.7	30.1
Cc1cc(C)c(S(=O)(=O)N2CCCCC2CCNC(=O)C(=O)NCc2ccco2)c(C)c1 (stereo not given)	-3.9	nt	-8.1	8.1	11.3	-10.5
CCOC(=O)N1CCC(N2CCCC(C(=O)c3cc(F)ccc3OC)C2)CC1 (stereo not given)	-0.2	7.9	-13.3	6.3	4.5	58.8*
O=C1C2C(c3ccccc3)=NN(c3ccccc3)C2C(=O)N1c1ccccc1 (stereo not given)	107.5*	5.8	-1.8	-16.4	9.9	-4.4
Cc1ccc(-c2nc3c(Cl)cc(Cl)cc3c(=O)n2O)cc1	90.2*	5.5	95.7*	32.6	32.1	-15.2
Cn1cc([N+](=O)[O-])c(C(=O)N2CCN(Cc3ccc4c(c3)OCO4)CC2)n1	1.5	-9.1	-5.1	22.1	17.8	-28.6
COc1ccccc1C(=O)NC(=O)COC(=O)C1CC2CCCC(C1)C2=O (stereo not given)	-2.5	-4.5	-12.2	12.9	0.4	-6.0
CCc1nnc(NC(=O)CSc2nnc(CNc3cccc(C)c3)n2-c2ccccc2)s1	-7.5	-0.2	116.4*	17.8	-3.8	4.9
CC(C)c1ccc(OC(=O)c2ccc3c(=O)n4c(nc3c2)CCC4)cc1	80.5*	nt	-0.3	-1.0	-5.7	-6.5
COc1cccc(CNC(=O)CCC2CCCN(Cc3cc4ccccc4o3)C2)c1 (stereo not given)	7.2	3.0	-4.3	4.0	8.2	62.2*
CCOc1ccc(C(=O)N/N=C/c2ccc(-c3ccc(S(=O)(=O)Nc4ncccn4)cc3)o2)cc1	8.0	7.3	7.5	0.8	-3.6	2.9
Cc1ccc(CNC(=O)C2CCC(CNc3nc(=S)[nH]c4ccccc34)CC2)cc1 (stereo not given)	5.4	54.2	12.0	22.7	33.6	20.3
SMILES	SKKanGAS inh	Beta cell apopt	Calb FLC	Mdm2-MdmX inh	CSC inhib	T cruzi repl
O=C(NCCCc1ccccc1)Nc1cccc(Cl)c1	-10.3	4.0	106.8*	6.2	21.3	19.8
COC(=O)C1=C(C)OC(N)=C(C#N)C1c1cccnc1 (stereo not given)	2.2	-6.9	-5.8	-15.9	18.0	-4.7
O=C(CCCc1ccccc1)Nc1nccs1	0.1	2.5	2.6	-0.5	-1.6	2.6
O=C(CN1C(=O)C(=O)N(C2CCCC2)C1=O)Nc1ccc(F)cc1F	nt	nt	nt	17.6	nt	nt
CCCCCCSc1cccc(-c2nc3ccc(C)cn3c2NC2CCCCC2)c1	34.2	1.2	-11.2	25.1	59.8	14.3
O=C(CCN1C(=O)/C(=C/c2ccccc2)SC1=S)NCCCN1CCOCC1	8.4	-6.6	-4.5	-10.9	41.6	54.8*
CS(=O)(=O)N1CCc2cc(-c3csc(NC(=O)Cc4cccs4)n3)ccc21	14.2	19.7	?	-0.7	45.5	60.3*
COc1cc(C)nc(NCc2ccccc2)n1	-0.3	-4.8	-6.7	-8.4	-6.6	8.3
COc1ccc(CN2CCCC(CNC(=O)c3ccc(F)cc3)C2)c(C)c1C (stereo not given)	-0.2	-5.4	-22.1	17.3	-2.4	70.6*
O=C(CNc1cccc(F)c1)N1CCc2ccccc2C1	-1.7	-8.8	-8.2	-4.7	-3.3	8.7
Fc1ccc(COc2cccc(CNCc3ccncc3)c2)cc1	4.2	24.8	-11.9	-6.7	-6.5	60.0*
Nc1c(C(=O)OCC(=O)Nc2cccc([N+](=O)[O-])c2)[nH]c(=O)[nH]c1=O	nt	1.5	nt	15.1	-15.5	nt
CN1CCc2c(sc(NC(=O)Cc3ccccc3)c2C(N)=O)C1	-3.4	-10.9	-1.2	7.7	2.4	-26.4
O=C(N/N=C/c1cc2c3c(c1O)CCCN3CCC2)c1ccccc1O	55.2*	nt	108.1*	nt	nt	58.8*
C=CC[C@@H](CC(=O)N[C@H](CO)Cc1ccccc1)C(=O)N[C@H](COC(=O)[C@@H](CC=C)Cc1ccc(F)cc1)C(C)(C)C	nt	1.1	nt	36.6	5.5	nt
Cc1csc(NC(=O)COCC(=O)O)c1-c1nc2ccccc2s1	50.5*	-3.6	1.6	18.8	0.5	5.4
CCCCCC(=O)N/N=C/c1ccc(N(C)C)cc1	-0.5	-10.5	-47.8	-14.5	-8.7	-3.8
N#Cc1ccc(C(=O)NCC2CCCCC2)cc1	3.0	2.6	-2.9	4.3	-13.7	-3.6
Clc1cccc(CN2CCc3c([nH]c4ccccc34)C2)c1Cl	19.7	-1.7	54.3	40.9	111.1*	19.5
COc1ccccc1NS(=O)(=O)c1cc(NC(=O)C2CCC2)ccc1N1CCCCC1	7.3	36.8	6.1	7.2	5.4	57.3*
COc1cc(C(CC(=O)Nc2ccccn2)N2Cc3ccccc3C2=O)cc(OC)c1OC (stereo not given)	0.1	3.1	-9.1	10.4	-20.8	-3.3
